What was measured:
Assay type in all cases: functional
OVCAR-3 = assay: Growth inhibition of human OVCAR3 cells at 10 uM after 48 hrs by SRB assay relative to control; details: OVCAR-3, 48 h, read-out: GI
Outline: (§1)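 Screened at the National Cancer Institute by the standard NCI protocol using the sulforhodamine B assay, which measures cellular protein. Single dose of 10 µM. Result is percent growth inhibition; values above 100% mean cell number fell below the initial population. Values are the average of duplicates.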

UACC-62 = assay: Growth inhibition of human UACC62 cells at 10 uM after 48 hrs by SRB assay relative to control; details: UACC-62, 48 h, read-out: GI
Outline: (§2)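 NCI screen against its human cancer cell line panel by the standard NCI protocol, SRB protein stain. Single dose of 10 μM. Percent growth inhibition versus control; values above 100% mean the cell population fell below the starting number. Each value is the mean of duplicates.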

NCI-H522 = assay: Growth inhibition of human NCI-H522 cells at 10 uM after 48 hrs by SRB assay relative to control; details: NCI-H522, 48 h, read-out: GI; outline: as §1
SK-MEL-5 = assay: Growth inhibition of human SK-MEL-5 cells at 10 uM after 48 hrs by SRB assay relative to control; details: SK-MEL-5, 48 h, read-out: GI; outline: as §1
SK-MEL-2 = assay: Growth inhibition of human SK-MEL-2 cells at 10 uM after 48 hrs by SRB assay relative to control; details: SK-MEL-2, 48 h, read-out: GI; outline: as §1
HCC 2998 = assay: Growth inhibition of human HCC2998 cells at 10 uM after 48 hrs by SRB assay relative to control; details: HCC 2998, 48 h, read-out: GI; outline: as §1
HL-60(TB) = assay: Growth inhibition of human HL-60(TB) cells at 10 uM after 48 hrs by SRB assay relative to control; details: HL-60, 48 h, read-out: GI
Outline: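 Run at NCI under its standard single-dose protocol against a leukemia cell panel. Cells were exposed to 10 µM; growth was read by sulforhodamine B staining of cellular protein and expressed as % growth inhibition versus untreated control. Values above 100% mean the cell population fell below the starting count (cytocidal). Each value is the average of duplicates.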

NCI/ADR-RES = assay: Growth inhibition of human NCI/ADR-RES cells at 10 uM after 48 hrs by SRB assay relative to control; details: read-out: GI; outline: as §1
COLO 205 = assay: Growth inhibition of human COLO205 cells at 10 uM after 48 hrs by SRB assay relative to control; details: COLO 205, 48 h, read-out: GI; outline: as §1
A549 = assay: Growth inhibition of human A549 cells at 10 uM after 48 hrs by SRB assay relative to control; details: A549, 48 h, read-out: GI; outline: as §1
HOP-62 = assay: Growth inhibition of human HOP62 cells at 10 uM after 48 hrs by SRB assay relative to control; details: HOP-62, 48 h, read-out: GI; outline: as §1
MDA-MB-435 = assay: Growth inhibition of human MDA-MB-435 cells at 10 uM after 48 hrs by SRB assay relative to control; details: MDA-MB-435, 48 h, read-out: GI; outline: as §1
PC-3 = assay: Growth inhibition of human PC3 cells at 10 uM after 48 hrs by SRB assay relative to control; details: PC-3, 48 h, read-out: GI; outline: as §1
SN12C = assay: Growth inhibition of human SN12C cells at 10 uM after 48 hrs by SRB assay relative to control; details: read-out: GI; outline: as §1
HCT-116 = assay: Growth inhibition of human HCT116 cells at 10 uM after 48 hrs by SRB assay relative to control; details: HCT-116, 48 h, read-out: GI; outline: as §1
SW-620 = assay: Growth inhibition of human SW620 cells at 10 uM after 48 hrs by SRB assay relative to control; details: SW-620, 48 h, read-out: GI; outline: as §2
SNB-19 = assay: Growth inhibition of human SNB19 cells at 10 uM after 48 hrs by SRB assay relative to control; details: SNB-19, 48 h, read-out: GI; outline: as §2
BT-549 = assay: Growth inhibition of human BT549 cells at 10 uM after 48 hrs by SRB assay relative to control; details: BT-549, 48 h, read-out: GI; outline: as §1
786-0 = assay: Growth inhibition of human 786-0 cells at 10 uM after 48 hrs by SRB assay relative to control; details: 786-0, 48 h, read-out: GI; outline: as §1
HT-29 = assay: Growth inhibition of human HT-29 cells at 10 uM after 48 hrs by SRB assay relative to control; details: HT-29, 48 h, read-out: GI; outline: as §1
SF-539 = assay: Growth inhibition of human SF539 cells at 10 uM after 48 hrs by SRB assay relative to control; details: SF-539, 48 h, read-out: GI; outline: as §1
TK-10 = assay: Growth inhibition of human TK10 cells at 10 uM after 48 hrs by SRB assay relative to control; details: TK-10, 48 h, read-out: GI; outline: as §2
HOP-92 = assay: Growth inhibition of human HOP92 cells at 10 uM after 48 hrs by SRB assay relative to control; details: HOP-92, 48 h, read-out: GI; outline: as §1
Malme-3M = assay: Growth inhibition of human MALME-3M cells at 10 uM after 48 hrs by SRB assay relative to control; details: read-out: GI; outline: as §1
UO-31 = assay: Growth inhibition of human UO31 cells at 10 uM after 48 hrs by SRB assay relative to control; details: UO-31, 48 h, read-out: GI; outline: as §2
MOLT-4 = assay: Growth inhibition of human MOLT4 cells at 10 uM after 48 hrs by SRB assay relative to control; details: MOLT-4, 48 h, read-out: GI; outline: as §1
U-251 = assay: Growth inhibition of human U251 cells at 10 uM after 48 hrs by SRB assay relative to control; details: U-251, 48 h, read-out: GI; outline: as §2
SNB-75 = assay: Growth inhibition of human SNB75 cells at 10 uM after 48 hrs by SRB assay relative to control; details: SNB-75, 48 h, read-out: GI; outline: as §2
Hs-578T = assay: Growth inhibition of human Hs 578T cells at 10 uM after 48 hrs by SRB assay relative to control; details: read-out: GI; outline: as §1
OVCAR-4 = assay: Growth inhibition of human OVCAR4 cells at 10 uM after 48 hrs by SRB assay relative to control; details: OVCAR-4, 48 h, read-out: GI; outline: as §1
K562 = assay: Growth inhibition of human K562 cells at 10 uM after 48 hrs by SRB assay relative to control; details: K562, 48 h, read-out: GI; outline: as §1
MDA-MB-468 = assay: Growth inhibition of human MDA-MB-468 cells at 10 uM after 48 hrs by SRB assay relative to control; details: MDA-MB-468, 48 h, read-out: GI; outline: as §1
SR = assay: Growth inhibition of human SR cells at 10 uM after 48 hrs by SRB assay relative to control; details: read-out: GI; outline: as §2

SMILES	inhibition of growth at 10 µM (OVCAR-3) [%]	inhibition of growth at 10 µM (UACC-62) [%]	inhibition of growth at 10 µM (NCI-H522) [%]	inhibition of growth at 10 µM (SK-MEL-5) [%]	inhibition of growth at 10 µM (SK-MEL-2) [%]	inhibition of growth at 10 µM (HCC 2998) [%]	inhibition of growth at 10 µM (HL-60(TB)) [%]	inhibition of growth at 10 µM (NCI/ADR-RES) [%]	inhibition of growth at 10 µM (COLO 205) [%]	inhibition of growth at 10 µM (A549) [%]	inhibition of growth at 10 µM (HOP-62) [%]	inhibition of growth at 10 µM (MDA-MB-435) [%]	inhibition of growth at 10 µM (PC-3) [%]	inhibition of growth at 10 µM (SN12C) [%]	inhibition of growth at 10 µM (HCT-116) [%]	inhibition of growth at 10 µM (SW-620) [%]	inhibition of growth at 10 µM (SNB-19) [%]	inhibition of growth at 10 µM (BT-549) [%]	inhibition of growth at 10 µM (786-0) [%]	inhibition of growth at 10 µM (HT-29) [%]	other results
COc1cc(NC(=O)c2cccc(-c3cc(=O)c4c(O)c(OC)c(OC)cc4o3)c2)cc(OC)c1OC	76.2	50.6	58.8	60.8	30.4	34	22	50.6	32.3	59.5	88.3	34.6	50.2	37	55.2	26.7	50	93	33.7	37.2	inhibition of growth at 10 µM (SF-539): 48.3%; inhibition of growth at 10 µM (TK-10): 25.2%; inhibition of growth at 10 µM (HOP-92): 43.9%; inhibition of growth at 10 µM (Malme-3M): 49%; inhibition of growth at 10 µM (UO-31): 65.7%; inhibition of growth at 10 µM (MOLT-4): 27.2%; inhibition of growth at 10 µM (U-251): 55.2%; inhibition of growth at 10 µM (SNB-75): 67.8%; inhibition of growth at 10 µM (Hs-578T): 104%; inhibition of growth at 10 µM (OVCAR-4): 41.4%; inhibition of growth at 10 µM (K562): 45.5%; inhibition of growth at 10 µM (MDA-MB-468): 40.1%; inhibition of growth at 10 µM (SR): 45.6%
COc1ccccc1C(=O)Nc1cccc(-c2cc(=O)c3c(O)c(OC)c(OC)cc3o2)c1	-14.6	30.2	41	13.4	0.56	-9.63	0.6	5.26	-7.03	22.1	16.5	1.26	10.3	5.29	11.7	10.5	25.4	25.1	11.3	2.63	inhibition of growth at 10 µM (SF-539): 9.52%; inhibition of growth at 10 µM (TK-10): -0.86%; inhibition of growth at 10 µM (HOP-92): 5.45%; inhibition of growth at 10 µM (Malme-3M): -12.7%; inhibition of growth at 10 µM (UO-31): 15.2%; inhibition of growth at 10 µM (MOLT-4): 6.77%; inhibition of growth at 10 µM (U-251): 33.1%; inhibition of growth at 10 µM (SNB-75): 16.4%; inhibition of growth at 10 µM (Hs-578T): 11.4%; inhibition of growth at 10 µM (OVCAR-4): -5.24%; inhibition of growth at 10 µM (K562): 15.5%; inhibition of growth at 10 µM (MDA-MB-468): -22.9%; inhibition of growth at 10 µM (SR): 16.5%

— ChEMBL document CHEMBL4325889, “Natural products hybrids: 3,5,4'-Trimethoxystilbene-5,6,7-trimethoxyflavone chimeric analogs as potential cytotoxic agents against diverse human cancer cells” (Eur J Med Chem, 2019)
